The results in this text go back to ChEMBL document CHEMBL3763103, “Synthesis and evaluation of vitamin D receptor-mediated activities of cholesterol and vitamin D metabolites” (Eur J Med Chem, 2016).

The structures appear in SMILES notation. Activity calls are given as the source filed them. No cut-off for these calls is given here.

Data set [1] deals with T1, Vitamin D3 receptor (Homo sapiens, UniProt P11473).
T1 sequence (P11473 whole entry): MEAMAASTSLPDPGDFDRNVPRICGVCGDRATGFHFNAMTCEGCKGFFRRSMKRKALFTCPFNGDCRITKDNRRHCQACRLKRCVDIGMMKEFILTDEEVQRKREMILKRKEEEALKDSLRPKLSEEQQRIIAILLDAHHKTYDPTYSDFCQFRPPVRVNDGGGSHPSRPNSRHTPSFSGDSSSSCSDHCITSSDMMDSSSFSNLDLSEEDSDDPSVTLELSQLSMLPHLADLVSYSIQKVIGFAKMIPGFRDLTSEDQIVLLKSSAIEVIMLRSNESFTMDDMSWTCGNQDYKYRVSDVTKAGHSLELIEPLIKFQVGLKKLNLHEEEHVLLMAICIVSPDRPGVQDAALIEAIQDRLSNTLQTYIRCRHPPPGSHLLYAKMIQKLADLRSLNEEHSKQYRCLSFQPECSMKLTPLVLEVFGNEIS
The data set is described as follows: Agonist activity at VP16 tagged-VDR-LBD (unknown origin) expressed in HEK293T cells assessed as SRC1 coactivator peptide recruitment after 16 hrs by luciferase reporter gene based two hybrid assay. Format: cell-based, HEK-293T. A general note: A reporter such as luciferase makes a cellular process visible.

Data set [2] addresses T1, Vitamin D3 receptor. The data set can be described thus: Antagonist activity against VP16 tagged-VDR-LBD (unknown origin) expressed in HEK293T cells assessed as inhibition of 1,25-dihydroxyvitamin D3-induced SRC1 coactivator peptide recruitment after 16 hrs by luciferase reporter gene based two hybrid assay. Format: cell-based, HEK-293T.
In data set [3] the target is T1, Vitamin D3 receptor. The data set can be described thus: Agonist activity at VDR-LBD (unknown origin) expressed in Escherichia coli assessed as SRC2-3 coactivator peptide recruitment after 30 mins by fluorescence polarization assay. (In general: In fluorescence polarisation assays a small probe gives low polarisation when free and higher when bound to something large.)

Data set [4] deals with T1, Vitamin D3 receptor. The data set is described as follows: Antagonist activity against VDR-LBD (unknown origin) expressed in Escherichia coli assessed as inhibition of VDR agonist LG190178-induced SRC2-3 coactivator peptide recruitment after 30 mins by fluorescence polarization assay.
Data set [5] is described as follows: Cytotoxicity against HEK293T cells assessed as reduction in cell viability after 18 hrs by CellTiter-Glo luminescence assay. The note with it: human, read-out: LD50. The data set is classed as cell-based, HEK-293T.
Data set [6] addresses T2, Vitamin D3 receptor (Homo sapiens) (UniProt P11473).
T2 sequence (whole entry): T1 sequence (P11473 whole entry)
The data set is described as follows: Agonist activity at VP16 tagged-VDR-LBD (unknown origin) expressed in HEK293T cells assessed as SRC1 coactivator peptide recruitment after 16 hrs by luciferase reporter gene based two hybrid assay relative to 1,25-dihydroxyvitamin D3. To be noted: HEK-293T. The data set is classed as cell-based. The gist of the method:
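HEK293T cells were lipid-transfected with VP16-VDR-LBD, SRC1-GAL4 and 4×UAS luciferase reporter plasmids for 16 h. Cells were then plated at 15,000/well on matrigel in phenol-red-free DMEM with 2% charcoal-treated FBS. Three experiments in quadruplicate; nonlinear regression.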

Data set [7] concerns the target T2, Vitamin D3 receptor (Homo sapiens). The data set can be described thus: Agonist activity at VDR-LBD in human DU145 cells assessed as CYP24A1 expression at 7.5 uM after 18 hrs by qRT-PCR method relative to 1alpha,25-dihydroxyvitamin D3. Format: cell-based. To be noted: DU-145. A digest of the protocol: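 Non-transfected DU145 cells were grown in DMEM with 10% heat-inactivated FBS and plated on matrigel-coated 6-well plates overnight at 37°C. Total RNA was isolated and CYP24A1 fold change was measured by real-time RT-PCR (Ct method). Experiments were run in triplicate; significance by Dunnett ANOVA.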
(In general: Real-time PCR tracks product formation cycle by cycle.)

For data set [8] the target is unchanged. The data set can be described thus: Agonist activity at VDR-LBD in human DU145 cells assessed as CYP24A1 expression at 7.5 uM in presence of 20 nM 1alpha,25-dihydroxyvitamin D3 after 18 hrs by qRT-PCR method. Format: cell-based. The note with it: DU-145. The gist of the method:
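Non-transfected DU145 cells were grown in DMEM with 10% heat-inactivated FBS and plated on matrigel-coated 6-well plates overnight at 37°C. […] Total RNA was isolated and CYP24A1 fold change was measured by real-time RT-PCR (Ct method). Experiments were run in triplicate; significance by Dunnett ANOVA.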

For data set [9] the target is unchanged. The data set can be described thus: Agonist activity at human VP16 tagged-VDR-LBD after 16 hrs by luciferase reporter gene based transcription assay relative to 1,25-dihydroxyvitamin D3. A digest of the protocol:
(§1)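 HEK293T cells were lipid-transfected with hVDR-Gal4 and 4×UAS luciferase reporter plasmids for 16 h. Cells were then plated at 15,000/well on matrigel in phenol-red-free DMEM with 2% charcoal-treated FBS. Compounds (1:3 serial dilution, max final 150 µM) were added after 4 h and incubated 16 h at 37°C; readout by Bright-Glo luminescence. […] Three experiments in quadruplicate; nonlinear regression.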

In data set [10] the target is T1, Vitamin D3 receptor. The data set can be described thus: Agonist activity at human VP16 tagged-VDR-LBD after 16 hrs by luciferase reporter gene based transcription assay. The gist of the method:
as §1

As a reminder, the EC50 is the concentration that produces a half-maximal response. Broadly, the IC50 is the concentration that gives 50% inhibition. On to `C[C@H](CCC(=O)O)[C@H]1CC[C@H]2[C@@H]3CC[C@@H]4C[C@H](OS(=O)(=O)O)CC[C@]4(C)[C@H]3CC[C@]12C`, for which the EC50 in [1] and in data set [3] was over 150 µM in each case. For the same compound, the 50% inhibitory concentration (IC50) in data set [2] is over 50 µM; in data set [4], 23.3 µM. Moreover, in [5], the CC50 at 18 h was over 150 µM.
With `C[C@H](CCC(=O)O)[C@H]1CC[C@H]2[C@@H]3[C@@H](O)C[C@@H]4C[C@H](O)CC[C@]4(C)[C@H]3CC[C@]12C` [URSODIOL], the concentration for a half-maximal effect (EC50) in data set [1] and in [3] was over 150 µM in each case. The IC50 in data set [2] was over 50 µM; in [4], over 150 µM. Besides, in data set [5], the CC50 at 18 h is over 150 µM.
With `C[C@H](CCC(=O)O)[C@H]1CC[C@H]2[C@@H]3CC[C@@H]4C[C@H](O)CC[C@]4(C)[C@H]3CC[C@]12C` [LITHOCHOLIC ACID], the CC50 at 18 h in data set [5] was determined as 55.9 µM.
As for `C[C@H](CCC(=O)O[C@@H]1O[C@H](C(=O)O)[C@@H](O)[C@H](O)[C@H]1O)[C@H]1CC[C@H]2[C@@H]3CC[C@@H]4C[C@H](O)CC[C@]4(C)[C@H]3CC[C@]12C`, the results for the Efficacy in [6] and in data set [9] were 29% and 70%, respectively. For the same compound, the outcome in data set [7] and in data set [8] was Active. Moreover, the figures for the 50% effective concentration (EC50) in data set [1], in [3] and in data set [10] were 6.52 µM, over 150 µM and 21.3 µM, respectively. Further, the values for the IC50 in data set [2] and in data set [4] were over 150 µM and 2.86 µM, respectively. In addition, the CC50 at 18 h in data set [5] is over 150 µM.
For the compound `C[C@H](CCC(=O)NCCS(=O)(=O)O)[C@H]1CC[C@H]2[C@@H]3CC[C@@H]4C[C@H](O)CC[C@]4(C)[C@H]3CC[C@]12C` [TAUROLITHOCHOLIC ACID], the concentration giving a half-maximal response (EC50) in data set [1] and in [3] was over 150 µM in each case. The 50% inhibitory concentration (IC50) in [2] was over 50 µM; in [4], 14.5 µM. For the same compound, in data set [5], the CC50 at 18 h was over 150 µM.
For the compound `C[C@H](CCC(=O)O)[C@H]1CC[C@H]2[C@@H]3[C@H](O)C[C@@H]4C[C@H](O)CC[C@]4(C)[C@H]3CC[C@]12C` [CHENODIOL], the EC50 in [1] and in [3] was over 150 µM in each case. Also, the IC50 was over 50 µM in data set [2] and over 150 µM in [4]. In data set [5], the CC50 at 18 h is over 150 µM.
As for `COC(=O)CC[C@@H](C)[C@H]1CC[C@H]2[C@@H]3CC[C@@H]4C[C@H](O)CC[C@]4(C)[C@H]3CC[C@]12C`, the EC50 in data set [1] and in data set [3] was over 150 µM throughout. Besides, the values for the half-inhibitory concentration (IC50) in data set [2] and in data set [4] were 15.1 µM and over 150 µM, respectively. The CC50 at 18 h in data set [5] came out at 50.4 µM.
Turning to `C[C@H](CCC(=O)O)[C@H]1CC[C@H]2[C@@H]3CC[C@@H]4C[C@H](O)CC[C@]4(C)[C@H]3C[C@H](O)[C@]12C` [DEOXYCHOLIC ACID], the EC50 in [1] and in data set [3] was over 150 µM each time. For the same compound, the concentration for half-maximal inhibition (IC50) in data set [2] was over 50 µM; in [4], over 150 µM. Also, in data set [5], the CC50 at 18 h was over 150 µM.
Turning to `C[C@H](CCC(=O)O)[C@H]1CC[C@H]2[C@@H]3CC[C@@H]4C[C@H](O[C@@H]5O[C@H](C(=O)O)[C@@H](O)[C@H](O)[C@H]5O)CC[C@]4(C)[C@H]3CC[C@]12C`, the Efficacy was 49% in [6] and 55% in data set [9]. Moreover, the result in data set [7] was inactive. Also, the EC50 in data set [1] is 20.5 µM; in [3], over 50 µM; in data set [10], 12.3 µM. The IC50 in [2] is over 150 µM; in [4], 31.5 µM. The CC50 at 18 h in [5] was over 150 µM.
As for `CC(=O)O[C@@H]1CC[C@@]2(C)[C@H](CC[C@@H]3[C@@H]2CC[C@]2(C)[C@@H]([C@H](C)CCC(=O)O)CC[C@@H]32)C1`, the EC50 in [1] is 1.49 µM; in data set [3] it was over 150 µM. The IC50 in [2] is over 50 µM; in data set [4], 11 µM. The CC50 at 18 h in data set [5] is over 50 µM.
With `C=C1/C(=C\C=C2/CCC[C@]3(C)[C@@H]([C@H](C)CC(=O)O)CC[C@@H]23)C[C@@H](O)C[C@@H]1O`, in data set [6], the Efficacy was 55%. Besides, in data set [7], the outcome was Active. Besides, the EC50 in data set [1] is 0.87 µM; in data set [3], over 100 µM. The concentration for half-maximal inhibition (IC50) in data set [2] was over 100 µM; in data set [4] it was 2.29 µM. The CC50 at 18 h in data set [5] was over 100 µM.
Turning to `C[C@H](CCC(=O)O)[C@H]1CC[C@H]2[C@@H]3C[C@H](O)[C@@H]4C[C@H](O)CC[C@]4(C)[C@H]3CC[C@]12C` [HYODEOXYCHOLIC_ACID], the EC50 in data set [1] and in data set [3] was over 150 µM throughout. Further, the values for the IC50 in data set [2] and in data set [4] were over 50 µM and over 150 µM, respectively. Besides, the CC50 at 18 h in [5] was over 150 µM.
For the compound `C[C@H](CCC(=O)NCC(=O)O)[C@H]1CC[C@H]2[C@@H]3CC[C@@H]4C[C@H](O)CC[C@]4(C)[C@H]3CC[C@]12C` [LITHOGLYCOCHOLATE], the half-maximal effective concentration (EC50) in data set [1] and in [3] was over 150 µM in each case. Moreover, the concentration for half-maximal inhibition (IC50) in [2] is over 50 µM; in data set [4], 40.1 µM. The CC50 at 18 h in [5] was over 150 µM.
